Hits are enriched below; roughly 2.2% of the tested compounds scored in any of these assays.
eIF4E-4G inh: eIF4E–eIF4G protein interaction inhibitors, primary screen, biochemical, uHTS, TR-FRET, eIF4GI fragment; 0.37% of 220,000 active; AID 782, 2007; inhibition, % at 21.7 µM; TR-FRET eIF4E-eIF4GI(517-606) binding, 2 h; Eukaryotic translation initiation factor 4E (Mus musculus) + Eukaryotic translation …;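 active = inhibition above about 30%, limit read from the data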
PERK inh: block of dimerizer-induced PERK translation repression, primary screen, PERK inhibitor project, CHO PERK-DD cells, SEAP luminescence, HTS. 0.17% of 220,000 active. inhibition, % at 5.6 µM. AID 1416, 2008. CHO PERK-DD fusion, SEAP luminescence translation reporter. Eukaryotic translation initiation factor 2-alpha kinase 3 (Homo sapiens), Q9NZJ5;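 active = inhibition above the mean inhibition of all tested compounds plus 3 SD, set separately per screening campaign, cut at about 2.9% in these data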;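 note: PERK kinase domain activated by AP20187 dimerizer at 100 nM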
Hck Nef HTS: inhibitors of Nef-activated human Hck kinase, primary screen, biochemical, Z-Lyte FRET, 384-well, Hck-YEEI. Tyrosine-protein kinase HCK (Homo sapiens), P08631. Recombinant Hck-YEEI plus Nef, Z-Lyte FRET kinase assay. inhibition, % at 20 µM. 0.68% of 220,000 active;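 active = Hck-Nef kinase inhibition above about 50%, limit read from the data; inactive = inhibition below that limit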
Target sequence (P08631 whole entry, looked up): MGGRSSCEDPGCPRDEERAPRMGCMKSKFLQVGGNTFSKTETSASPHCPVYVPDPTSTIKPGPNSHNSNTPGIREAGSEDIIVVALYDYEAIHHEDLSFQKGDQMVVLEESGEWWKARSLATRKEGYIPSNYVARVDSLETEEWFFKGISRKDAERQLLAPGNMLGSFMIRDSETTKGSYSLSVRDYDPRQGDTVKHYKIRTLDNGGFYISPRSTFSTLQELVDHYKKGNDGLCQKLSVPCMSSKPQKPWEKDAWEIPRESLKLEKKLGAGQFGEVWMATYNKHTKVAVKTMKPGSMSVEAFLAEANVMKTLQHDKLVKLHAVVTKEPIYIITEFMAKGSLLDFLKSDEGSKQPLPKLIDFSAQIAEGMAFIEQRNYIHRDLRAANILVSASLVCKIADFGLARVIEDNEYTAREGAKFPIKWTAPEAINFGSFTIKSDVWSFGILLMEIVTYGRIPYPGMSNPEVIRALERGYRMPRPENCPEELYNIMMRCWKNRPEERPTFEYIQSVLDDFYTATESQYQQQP
Runt-CBFb FRET: inhibitors of RUNX1 Runt–CBFb binding, primary screen, biochemical, FRET, Cerulean-Runt, Venus-CBFb, uHTS; Runt-related transcription factor 1 (Homo sapiens) + Core-binding factor subunit beta …; Cerulean-Runt/Venus-CBFb FRET ratio 530/480, 1 h; inhibition, % at 20 µM; 0.46% of 220,000 active;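 active = inhibition over about 50% at 20 µM in the single-dose screen, limit read from the data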
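Doses: 20 µM compound in 1% DMSO | Material: Cerulean-labeled Runt domain protein | Amount: Each fluorescent fusion protein 100 nM | Schedule: Two 1 h room-temperature incubations shielded from light | Measured by: FRET fluorescence | Evaluation: Loss of energy transfer signal | Controls: Unlabeled CBFb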
Runt-SMMHC FRET: inhibitors of RUNX1 Runt–CBFb-SMMHC binding, primary screen, biochemical, FRET, Cerulean-Runt, Venus-CBFb-SMMHC, uHTS; Runt-related transcription factor 1 (Homo sapiens) + Core-binding factor subunit beta …; Cerulean-Runt/Venus-CBFb-SMMHC FRET ratio 530/480, 1 h; inhibition, % at 20 µM; 0.74% of 220,000 active; AID 1434, 2008;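 active = mean inhibition across duplicate retests at 20 µM reaching about 50%, limit read from the data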;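 note: inhibitors lower the FRET ratio by blocking Runt binding to CBFb-SMMHC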
RanGTP-Imp inh: inhibitors of RanGTP-importin-beta interaction, primary screen, biochemical, FRET, CFP-Ran, YFP-importin-beta, homogeneous. Ran GTPase (GTP-bound) - importin-beta complex. 1.1% of 300,000 active. inhibition, % (concentration not given with the values). cell-free CFP-Ran/YFP-importin-beta FRET ratio. AID 2216, 2009;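 active = more than half of the replicate wells show a fall in the fluorescence ratio signal beyond about 16%, limit read from the data, passing the limit was not always enough; inconclusive = exactly half of the replicate wells pass the set limit; inactive = fewer than half of replicates pass the limit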
A number is an active result; – = inactive; ? = inconclusive; · = not tested or not shown; [ ] = another dose, or the depositor's remark.

SMILES | eIF4E-4G inh | PERK inh | Hck Nef HTS | Runt-CBFb FRET | Runt-SMMHC FRET | RanGTP-Imp inh
CC(=O)C1=C(c2ccccc2)OC(N)=C(C#N)C1c1ccc(O)cc1 (stereo not drawn) | 51.0[fluorescence artefact?] | – | – | – | – | –
CCc1ccc(C2=NN(c3ccc(S(N)(=O)=O)cc3)C(c3ccc(F)cc3)C2)cc1 (stereo not drawn) | – | – | 74 | – | – | ?
CCCCn1c(=N)n(CC(=O)c2ccc(OC)cc2)c2ccccc21 | 83 | – | – | – | – | –
CCC(C)(C)n1nnnc1C(c1cc2cc3c(cc2[nH]c1=O)OCO3)N1CCN(C)CC1 (stereo not drawn) | – | – | – | – | 65.8 | –
CC(=O)NS(=O)(=O)c1ccc(NC(=O)c2cc(-c3ccc(C)cc3)nc3ccccc23)cc1 | – | – | – | – | – | –
O=[N+]([O-])c1ccc(N2CCCC2)cc1NC1CC1 | – | – | – | – | – | –
CCC(Sc1nc(-c2ccccc2)cc(=O)[nH]1)C(=O)O (stereo not drawn) | – | 3.0 | – | – | – | –
N#C/C(=C/N1CCOCC1)c1ccccc1 | – | – | – | – | – | –
CC(C)Cc1cc(C(=O)NCc2cccnc2)no1 | – | – | – | – | – | –
Cc1ccc(NC(=O)COC(=O)CN2C(=O)c3ccccc3C2=O)cc1S(=O)(=O)N(C)C | – | – | – | – | – | 39.8
Cc1cc(C)c2c(n1)nn1c(NCCOCCO)cc(C)nc21 | – | – | 51 | – | 72 | 38
Cc1c(O)ccc2c(CN(C)Cc3ccccc3)cc(=O)oc12 | – | – | – | – | 81.2 | 22.7
CCOc1ccc(CNC(c2ccccc2)c2ccccc2)cc1 | · | · | · | · | · | 33.3
CCN1/C(=C/C(=O)c2ccco2)Sc2ccccc21 | – | – | 95.4 | – | – | –
COc1ccc(C(=O)O)cc1NC(=S)NC(=O)c1ccc(-c2ccc(Cl)cc2)o1 | – | – | – | – | – | –
Nc1nonc1C(=O)N/N=C/c1ccc(-c2ccc(Cl)c(C(=O)O)c2)o1 | – | – | – | – | – | –
COc1ccccc1-n1c(SCc2cc(=O)oc3cc(O)ccc23)nc2ccccc2c1=O | – | – | – | – | 69.7 | –
CCC(C)(C)n1nnnc1C(c1cc2ccc(OC)cc2[nH]c1=O)N1CCc2ccccc2C1 (stereo not drawn) | – | – | – | – | – | 16.1
c1csc(-c2nn3c(Cn4cnc5ccccc54)nnc3s2)c1 | 33 | – | – | – | – | –
CCOc1ccc(C(=O)NCCNC(=O)c2ccc(OCC)cc2)cc1 | · | · | · | · | · | –
COc1ccc(C(=O)NNC(=O)C(Cc2ccc(O)cc2)NC(=O)c2ccccc2NC(=O)c2ccc(OC)cc2)cc1 (stereo not drawn) | – | – | – | – | – | –
Cc1ccc(NC(=S)Nn2cnnc2)c(C)c1 | · | · | · | · | · | –
O=C(COc1ccc2ccc(=O)oc2c1)NC1CCCC1 | · | · | · | · | · | –
N#C/C(=C\c1c(N2CCCCCC2)nc2ccccn2c1=O)C(N)=O | · | · | · | · | · | –
Cc1nn(-c2ccccc2)c2c1C(c1ccc(F)cc1F)C(C#N)=C(N)O2 (stereo not drawn) | – | – | – | – | – | –
SMILES | eIF4E-4G inh | PERK inh | Hck Nef HTS | Runt-CBFb FRET | Runt-SMMHC FRET | RanGTP-Imp inh
C=CCOC(=O)C1=C[C@H](c2csc3ccccc23)[C@@H](CCCO)[C@H](OCC)O1 | – | – | – | – | – | –
CCc1c(C)c(C#N)c2nc3ccccc3n2c1NCC1CCCO1 (stereo not drawn) | – | – | – | – | 65 | –
O=C(NNc1cc(N2CCCC2)nc(N2CCCC2)n1)c1ccc([N+](=O)[O-])cc1 | – | – | – | · | · | –
Cc1ccc(S(=O)(=O)[N-]c2nc3ccccc3nc2-n2cc[n+](Cc3ccccc3)c2)cc1 | – | – | – | – | – | 14
N#Cc1c(N)n(CCOC(=O)c2cccc(Br)c2)c2nc3ccccc3nc12 | – | – | – | – | 51.2 | ?
CCc1c(C)c2ccc(O)c(CN(C)C)c2oc1=O | – | – | 59 | – | 131 | –
O=C(NNc1cc(N2CCOCC2)nc(N2CCOCC2)n1)c1ccc(Cl)cc1Cl | – | – | – | – | – | 76
CCOC(=O)c1cc2c(=O)n3ccccc3nc2n(Cc2ccccc2)c1=N | – | – | – | – | 62.6 | 188.2
N=c1c(C(=O)NC2CCCC2)cc2c(=O)n3ccccc3nc2n1Cc1ccccc1 | · | · | · | · | · | 177.4
CCN1C(=O)/C(=C\c2ccc3c(c2)OCO3)C(C(=O)OC)=C1C | – | – | – | – | – | –
Cc1ccc(NC(=O)CN(C)S(=O)(=O)c2cccs2)cc1C | – | – | – | – | – | –
CCc1ccc(Nc2ncc3c(n2)CC(C)(C)CC3=O)cc1 | – | – | – | – | – | –
CCCc1cc(NCCCO)n2c(nc3ccccc32)c1C#N | – | – | 194 | – | – | 30
Cc1ccc(NC(=O)COC(=O)CN2C(=O)NC3(CCCC3)C2=O)cc1S(=O)(=O)N(C)C | – | – | – | – | – | –
CCc1cc(=O)oc2c(C)c(O)c(CN3CCCCC3)cc12 | – | – | – | 73.4 | 78.0 | 53.4
CCC1CCCCN1CCCNC(=O)c1ccc2nc(N3CCCCC3)sc2c1 (stereo not drawn) | · | · | · | · | · | –
COc1ccc2c(c1)c1ncn(CCN3CCCC3)c(=O)c1n2C | – | – | – | – | – | –
CCc1c(C)c(C#N)c2nc3ccccc3n2c1NCc1ccccn1 | – | – | – | – | 65 | –
CN1CCN(C2=CC3=CC(=C(C#N)C#N)CCC3CC2)CC1 (stereo not drawn) | – | – | – | – | 88 | ·
COc1ccc(OCc2nnc(SCC(=O)Nc3nnc(C4CC4)s3)n2C)cc1 | · | · | · | · | · | –
COc1ccc(C2C(C#N)=C(N)Oc3cc(C)n(Cc4ccco4)c(=O)c32)cc1 (stereo not drawn) | – | – | – | – | – | –
O=C(Cc1cccs1)Nc1nnc(-c2ccccc2)s1 | – | – | – | – | – | –
C#CCSc1nc(N)c2c(n1)OC(N)=C(C#N)C2c1cccnc1 (stereo not drawn) | – | – | – | – | – | 60

Source: PubChem (several laboratories)
